Data as given in BindingDB's records for doi:10.1021/jm001008m (University of The Saarland, 2000).
pIC50: −log10 of the molar value.

Assays:
[1] = target: T1, Steroid 17-alpha-hydroxylase/17,20 lyase (Rattus norvegicus, UniProt P11715); assay: Evaluated for the inhibitory activity towards Cytochrome P450 17 rat enzyme using testicular microsome at 25 uM of substrate (progesterone)
T1 sequence (P11715 whole entry): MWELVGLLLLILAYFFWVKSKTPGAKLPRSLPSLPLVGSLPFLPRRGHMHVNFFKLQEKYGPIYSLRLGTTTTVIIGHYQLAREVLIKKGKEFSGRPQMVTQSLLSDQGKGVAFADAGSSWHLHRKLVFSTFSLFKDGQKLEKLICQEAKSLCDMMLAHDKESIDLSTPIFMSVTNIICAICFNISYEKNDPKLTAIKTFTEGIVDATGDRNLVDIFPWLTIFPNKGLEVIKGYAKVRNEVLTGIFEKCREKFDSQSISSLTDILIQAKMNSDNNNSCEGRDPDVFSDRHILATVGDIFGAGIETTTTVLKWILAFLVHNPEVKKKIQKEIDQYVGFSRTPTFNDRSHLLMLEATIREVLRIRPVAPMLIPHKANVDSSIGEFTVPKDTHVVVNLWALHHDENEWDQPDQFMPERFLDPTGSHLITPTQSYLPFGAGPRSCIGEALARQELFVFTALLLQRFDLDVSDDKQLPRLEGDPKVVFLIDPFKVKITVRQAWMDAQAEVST
Method in brief: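 Testicular microsomes (human for human enzyme, rat for rat enzyme) incubated with progesterone substrate at 25 µM; product measured by RP-HPLC with UV detection. IC50 = concentration giving 50% inhibition, mean of at least two experiments.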

[2] = target: T2, Steroid 17-alpha-hydroxylase/17,20 lyase (Homo sapiens, UniProt P05093); assay: Evaluated for the inhibitory activity towards Cytochrome P450 17 human enzyme using testicular microsome at 25 uM of substrate (progesterone)
T2 sequence (P05093 whole entry): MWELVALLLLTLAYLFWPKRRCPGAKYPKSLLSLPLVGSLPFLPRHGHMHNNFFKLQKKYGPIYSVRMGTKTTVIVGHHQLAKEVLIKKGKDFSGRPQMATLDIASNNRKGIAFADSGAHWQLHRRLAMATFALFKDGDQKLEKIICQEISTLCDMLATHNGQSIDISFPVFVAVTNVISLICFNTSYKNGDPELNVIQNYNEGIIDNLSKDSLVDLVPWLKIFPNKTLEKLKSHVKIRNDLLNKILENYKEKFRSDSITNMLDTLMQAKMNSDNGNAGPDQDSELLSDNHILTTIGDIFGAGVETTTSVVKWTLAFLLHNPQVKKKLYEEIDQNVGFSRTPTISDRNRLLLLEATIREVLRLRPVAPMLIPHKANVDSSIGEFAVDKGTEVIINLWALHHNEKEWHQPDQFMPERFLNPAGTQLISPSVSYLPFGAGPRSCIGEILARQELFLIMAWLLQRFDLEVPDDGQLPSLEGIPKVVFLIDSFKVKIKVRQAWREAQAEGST

[3] = target: T3, 3-oxo-5-alpha-steroid 4-dehydrogenase 2 (Homo sapiens, UniProt P31213); assay: Evaluated for the inhibitory activity against human steroid 5-alpha-reductase type 2 from human BPH tissue at 210 nM of testosterone
T3 sequence (P31213 whole entry): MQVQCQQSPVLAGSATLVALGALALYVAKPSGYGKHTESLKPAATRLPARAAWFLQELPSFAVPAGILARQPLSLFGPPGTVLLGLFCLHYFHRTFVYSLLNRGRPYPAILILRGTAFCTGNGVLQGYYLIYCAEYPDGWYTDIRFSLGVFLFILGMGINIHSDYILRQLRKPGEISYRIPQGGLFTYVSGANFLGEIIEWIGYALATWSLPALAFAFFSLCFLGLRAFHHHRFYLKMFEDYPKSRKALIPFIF
Method in brief: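 Enzyme from prostate homogenate of BPH patients, assayed at pH 5.5 with radiolabeled testosterone at 210 nM; product separated by HPLC. IC50 taken as inhibitor concentration giving 50% inhibition; mean of at least two experiments.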

pIC50 [1]: < 3.90
pIC50 [2]: < 5.60
pIC50 [3]: 6.24
SMILES: CC(N=O)[C@H]1CCC2C3CCC4=CC(=O)CCC4(C)C3CCC21C (stereo partly drawn) [17-(1-Hydroxyimino-ethyl)-10,13-dimethyl-1,2,6,7,8,9,10,11,12,13,14,15,16,17-tetradecahydro-cyclopenta[a]phenanthren-3-one]
